The values that follow come from article PMC7246176 (Nature chemical biology, 2020).

The subject of experiment [1] is FKBP12^F36V-KRAS^G12V. The experiment is described as follows: KRAS G12V degradation by immunoblot in FKBP12F36V-KRASG12V. In kind it is cell-based, human. Particulars: KRAS^−/− cells. For orientation: In western blotting, separated proteins are transferred to a membrane and probed.
The target of experiment [2] is T1, DCLK1-Nluc in HCT116 cells (Homo sapiens, UniProt O15075).
T1 sequence (O15075 1-729 isoform O15075-2): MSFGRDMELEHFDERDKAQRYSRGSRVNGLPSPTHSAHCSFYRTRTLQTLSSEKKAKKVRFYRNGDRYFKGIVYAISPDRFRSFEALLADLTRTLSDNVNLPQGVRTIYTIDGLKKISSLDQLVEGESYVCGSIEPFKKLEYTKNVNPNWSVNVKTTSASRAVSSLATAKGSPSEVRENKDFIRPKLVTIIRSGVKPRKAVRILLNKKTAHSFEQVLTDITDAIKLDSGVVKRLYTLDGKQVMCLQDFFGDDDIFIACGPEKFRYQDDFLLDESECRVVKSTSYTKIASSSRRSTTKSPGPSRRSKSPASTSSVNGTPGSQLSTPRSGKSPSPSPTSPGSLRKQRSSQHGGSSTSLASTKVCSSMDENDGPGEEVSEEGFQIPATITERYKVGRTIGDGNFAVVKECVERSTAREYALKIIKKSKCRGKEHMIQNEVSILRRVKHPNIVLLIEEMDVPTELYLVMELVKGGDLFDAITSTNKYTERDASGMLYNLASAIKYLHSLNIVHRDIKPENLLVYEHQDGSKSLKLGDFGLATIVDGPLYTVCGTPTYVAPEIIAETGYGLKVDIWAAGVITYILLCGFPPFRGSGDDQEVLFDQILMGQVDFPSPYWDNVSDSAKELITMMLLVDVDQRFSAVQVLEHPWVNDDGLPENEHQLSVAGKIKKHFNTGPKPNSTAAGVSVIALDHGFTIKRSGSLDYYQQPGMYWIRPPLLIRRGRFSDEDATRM
The experiment can be described thus: DCLK1 NanoBRET target engagement assay in HCT116 cells. It is filed as cell-based. (In general: BRET reads energy transfer from a luciferase to a nearby fluorophore.)

Experiment [3] relates to PANFR0172_T3. The experiment can be described thus: Patient-derived pancreatic organoid viability, PANFR0172_T3. In kind it is cell-based, human. Particulars: read-out: PANFR0172_T3 3D organoid culture IC50. Put shortly:
(§1)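 Patient-derived PDAC organoids were dissociated to single cells and plated at 1000 viable cells/well in complete organoid medium with 10% Matrigel, in ultra-low-attachment 384-well plates. After 24 h, compound was added by digital dispenser, then 7 days incubation. Read-out was CellTiter-Glo 3D luminescence after 1 h shaking at room temperature, normalized to DMSO wells for each culture.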

For experiment [4], the target named is T2, DCLK1 (Homo sapiens, UniProt O15075).
T2 sequence (O15075 1-740): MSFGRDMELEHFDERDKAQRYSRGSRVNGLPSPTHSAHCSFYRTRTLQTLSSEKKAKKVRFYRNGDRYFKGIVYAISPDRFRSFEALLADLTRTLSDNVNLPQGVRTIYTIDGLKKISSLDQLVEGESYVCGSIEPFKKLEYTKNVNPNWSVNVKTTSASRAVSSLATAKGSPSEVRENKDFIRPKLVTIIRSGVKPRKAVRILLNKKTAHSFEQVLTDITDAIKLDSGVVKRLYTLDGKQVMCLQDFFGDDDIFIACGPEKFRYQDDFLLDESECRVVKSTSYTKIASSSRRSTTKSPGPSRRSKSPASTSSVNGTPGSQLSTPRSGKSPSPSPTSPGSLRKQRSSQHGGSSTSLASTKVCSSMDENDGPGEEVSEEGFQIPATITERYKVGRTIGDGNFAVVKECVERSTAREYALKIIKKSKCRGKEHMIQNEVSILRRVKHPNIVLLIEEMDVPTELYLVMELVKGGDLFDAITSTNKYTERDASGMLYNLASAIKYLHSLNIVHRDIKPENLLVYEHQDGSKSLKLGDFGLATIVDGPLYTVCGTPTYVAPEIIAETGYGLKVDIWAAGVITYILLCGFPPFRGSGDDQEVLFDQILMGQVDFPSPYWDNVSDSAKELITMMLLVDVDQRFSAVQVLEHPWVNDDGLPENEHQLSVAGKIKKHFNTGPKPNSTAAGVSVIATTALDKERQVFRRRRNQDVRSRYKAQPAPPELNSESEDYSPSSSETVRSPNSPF
The experiment is described as follows: 33P-ATP DCLK1 kinase assay. In kind it is biochemical. Particulars: DCLK1 kinase assay IC50, 33P-ATP; ATP 50 μM (Km).

Experiment [5] concerns PATU-8902 cells. The experiment can be described thus: Cell viability, ultra-low adherent 3D-spheroid culture, PATU-8902. To be noted: read-out: PATU-8902 cells 3D spheroid culture IC50. In kind it is cell-based, human. In short, it runs like this: (§2)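 PATU-8988T and PATU-8902 cells were plated at 100 cells/well in 50 μL media, either adherent (2D) or in ultra-low attachment spheroid plates (3D), overnight. Test compound was pin-transferred and cells were incubated 120 h. Viability was read by CellTiter-Glo luminescence after 15 min at room temperature. Data were normalized to DMSO-treated wells per cell line and fitted.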

In experiment [6] the test system is PANFR0172_T4. The experiment can be described thus: Patient-derived pancreatic organoid viability, PANFR0172_T4. It is filed as cell-based, human. To be noted: read-out: PANFR0172_T4 3D organoid culture IC50. Put shortly: as §1
Experiment [7] concerns the target LRRK2 (Homo sapiens, UniProt Q5S007). The experiment can be described thus: LRRK2 ADAPTA kinase assay. In kind it is biochemical. To be noted: LRRK2 kinase assay IC50, ADAPTA; Table 1.
Experiment [8] relates to PATU-8988T cells. The experiment is described as follows: Cell viability, ultra-low adherent 3D-spheroid culture, PATU-8988T. In kind it is cell-based, human. Particulars: 120 h, read-out: PATU-8988T cells 3D spheroid culture IC50. Put shortly:
(§3)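 PATU-8902 or PATU-8988T cells were plated at 100 cells/well and left overnight to adhere (2D plates) or to form spheroids (ultra-low-attachment 3D spheroid plates). Compound was pin-transferred, then 120 h incubation. Viability by CellTiter-Glo luminescence after 15 min at room temperature, normalized to DMSO-treated wells for each cell line.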

Experiment [9] has as its target T3, DCLK2 (Homo sapiens, UniProt Q8N568).
T3 sequence (Q8N568 1-766): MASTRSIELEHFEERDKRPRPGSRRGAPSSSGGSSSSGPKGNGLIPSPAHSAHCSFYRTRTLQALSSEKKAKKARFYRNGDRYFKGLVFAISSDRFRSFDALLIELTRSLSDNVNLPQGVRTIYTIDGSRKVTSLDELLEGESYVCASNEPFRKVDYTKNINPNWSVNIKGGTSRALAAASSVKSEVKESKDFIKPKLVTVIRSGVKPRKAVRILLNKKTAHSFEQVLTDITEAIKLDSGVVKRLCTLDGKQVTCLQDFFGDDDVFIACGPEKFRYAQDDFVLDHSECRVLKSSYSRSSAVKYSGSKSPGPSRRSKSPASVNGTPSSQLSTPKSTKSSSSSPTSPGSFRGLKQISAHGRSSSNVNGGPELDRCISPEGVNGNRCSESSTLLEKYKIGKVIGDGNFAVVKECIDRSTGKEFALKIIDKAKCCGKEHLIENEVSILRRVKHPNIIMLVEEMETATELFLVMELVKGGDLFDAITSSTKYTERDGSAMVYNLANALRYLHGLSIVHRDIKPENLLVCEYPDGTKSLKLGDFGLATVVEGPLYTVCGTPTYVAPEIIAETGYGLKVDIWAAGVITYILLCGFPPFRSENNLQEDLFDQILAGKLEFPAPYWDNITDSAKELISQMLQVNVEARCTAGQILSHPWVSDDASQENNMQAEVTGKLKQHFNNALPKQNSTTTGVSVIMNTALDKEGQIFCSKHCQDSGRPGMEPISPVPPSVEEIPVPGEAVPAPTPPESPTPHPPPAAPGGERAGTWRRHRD
The experiment can be described thus: DCLK2 KINOMEscan binding assay. In short, it runs like this:
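KINOMEscan competition binding run by a contract lab. Test compound in 12-point dose response, top concentration 10 μM. Values are the mean of n = 2 biologically independent samples.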

Experiment [10] has as its system PATU-8902 cells. The experiment can be described thus: Cell viability, 2D-adherent monolayer culture, PATU-8902. In kind it is cell-based, human. To be noted: read-out: PATU-8902 cells 2D monolayer culture IC50. In short, it runs like this: as §3
Experiment [11] deals with PANFR0172_T2. The experiment can be described thus: Patient-derived pancreatic organoid viability, PANFR0172_T2. It is filed as cell-based, human. Particulars: read-out: PANFR0172_T2 3D organoid culture IC50. Put shortly: as §1
Experiment [12] deals with PATU-8988T cells. The experiment is described as follows: Cell viability, 2D-adherent monolayer culture, PATU-8988T. It is filed as cell-based, human. Particulars: 120 h, read-out: PATU-8988T cells 2D monolayer culture IC50. Put shortly:
as §2

Experiment [13] relates to DCLK1 protein levels. The experiment can be described thus: DCLK1 protein levels by immunoblot in PDAC cells. In kind it is cell-based, human. To be noted: after 48 h, PATU-8988T and PATU-8902 cells.
The test system of experiment [14] is PANFR0029_T2. The experiment can be described thus: Patient-derived pancreatic organoid viability, PANFR0029_T2. To be noted: read-out: PANFR0029_T2 3D organoid culture IC50. In kind it is cell-based, human. In short, it runs like this:
as §1

Where [15] appears, read: viability, 7 d, P.R. = partial response.

Read-outs that look alike come from different tables or passages of the source.

LRRK2, sequence (Q5S007 whole entry): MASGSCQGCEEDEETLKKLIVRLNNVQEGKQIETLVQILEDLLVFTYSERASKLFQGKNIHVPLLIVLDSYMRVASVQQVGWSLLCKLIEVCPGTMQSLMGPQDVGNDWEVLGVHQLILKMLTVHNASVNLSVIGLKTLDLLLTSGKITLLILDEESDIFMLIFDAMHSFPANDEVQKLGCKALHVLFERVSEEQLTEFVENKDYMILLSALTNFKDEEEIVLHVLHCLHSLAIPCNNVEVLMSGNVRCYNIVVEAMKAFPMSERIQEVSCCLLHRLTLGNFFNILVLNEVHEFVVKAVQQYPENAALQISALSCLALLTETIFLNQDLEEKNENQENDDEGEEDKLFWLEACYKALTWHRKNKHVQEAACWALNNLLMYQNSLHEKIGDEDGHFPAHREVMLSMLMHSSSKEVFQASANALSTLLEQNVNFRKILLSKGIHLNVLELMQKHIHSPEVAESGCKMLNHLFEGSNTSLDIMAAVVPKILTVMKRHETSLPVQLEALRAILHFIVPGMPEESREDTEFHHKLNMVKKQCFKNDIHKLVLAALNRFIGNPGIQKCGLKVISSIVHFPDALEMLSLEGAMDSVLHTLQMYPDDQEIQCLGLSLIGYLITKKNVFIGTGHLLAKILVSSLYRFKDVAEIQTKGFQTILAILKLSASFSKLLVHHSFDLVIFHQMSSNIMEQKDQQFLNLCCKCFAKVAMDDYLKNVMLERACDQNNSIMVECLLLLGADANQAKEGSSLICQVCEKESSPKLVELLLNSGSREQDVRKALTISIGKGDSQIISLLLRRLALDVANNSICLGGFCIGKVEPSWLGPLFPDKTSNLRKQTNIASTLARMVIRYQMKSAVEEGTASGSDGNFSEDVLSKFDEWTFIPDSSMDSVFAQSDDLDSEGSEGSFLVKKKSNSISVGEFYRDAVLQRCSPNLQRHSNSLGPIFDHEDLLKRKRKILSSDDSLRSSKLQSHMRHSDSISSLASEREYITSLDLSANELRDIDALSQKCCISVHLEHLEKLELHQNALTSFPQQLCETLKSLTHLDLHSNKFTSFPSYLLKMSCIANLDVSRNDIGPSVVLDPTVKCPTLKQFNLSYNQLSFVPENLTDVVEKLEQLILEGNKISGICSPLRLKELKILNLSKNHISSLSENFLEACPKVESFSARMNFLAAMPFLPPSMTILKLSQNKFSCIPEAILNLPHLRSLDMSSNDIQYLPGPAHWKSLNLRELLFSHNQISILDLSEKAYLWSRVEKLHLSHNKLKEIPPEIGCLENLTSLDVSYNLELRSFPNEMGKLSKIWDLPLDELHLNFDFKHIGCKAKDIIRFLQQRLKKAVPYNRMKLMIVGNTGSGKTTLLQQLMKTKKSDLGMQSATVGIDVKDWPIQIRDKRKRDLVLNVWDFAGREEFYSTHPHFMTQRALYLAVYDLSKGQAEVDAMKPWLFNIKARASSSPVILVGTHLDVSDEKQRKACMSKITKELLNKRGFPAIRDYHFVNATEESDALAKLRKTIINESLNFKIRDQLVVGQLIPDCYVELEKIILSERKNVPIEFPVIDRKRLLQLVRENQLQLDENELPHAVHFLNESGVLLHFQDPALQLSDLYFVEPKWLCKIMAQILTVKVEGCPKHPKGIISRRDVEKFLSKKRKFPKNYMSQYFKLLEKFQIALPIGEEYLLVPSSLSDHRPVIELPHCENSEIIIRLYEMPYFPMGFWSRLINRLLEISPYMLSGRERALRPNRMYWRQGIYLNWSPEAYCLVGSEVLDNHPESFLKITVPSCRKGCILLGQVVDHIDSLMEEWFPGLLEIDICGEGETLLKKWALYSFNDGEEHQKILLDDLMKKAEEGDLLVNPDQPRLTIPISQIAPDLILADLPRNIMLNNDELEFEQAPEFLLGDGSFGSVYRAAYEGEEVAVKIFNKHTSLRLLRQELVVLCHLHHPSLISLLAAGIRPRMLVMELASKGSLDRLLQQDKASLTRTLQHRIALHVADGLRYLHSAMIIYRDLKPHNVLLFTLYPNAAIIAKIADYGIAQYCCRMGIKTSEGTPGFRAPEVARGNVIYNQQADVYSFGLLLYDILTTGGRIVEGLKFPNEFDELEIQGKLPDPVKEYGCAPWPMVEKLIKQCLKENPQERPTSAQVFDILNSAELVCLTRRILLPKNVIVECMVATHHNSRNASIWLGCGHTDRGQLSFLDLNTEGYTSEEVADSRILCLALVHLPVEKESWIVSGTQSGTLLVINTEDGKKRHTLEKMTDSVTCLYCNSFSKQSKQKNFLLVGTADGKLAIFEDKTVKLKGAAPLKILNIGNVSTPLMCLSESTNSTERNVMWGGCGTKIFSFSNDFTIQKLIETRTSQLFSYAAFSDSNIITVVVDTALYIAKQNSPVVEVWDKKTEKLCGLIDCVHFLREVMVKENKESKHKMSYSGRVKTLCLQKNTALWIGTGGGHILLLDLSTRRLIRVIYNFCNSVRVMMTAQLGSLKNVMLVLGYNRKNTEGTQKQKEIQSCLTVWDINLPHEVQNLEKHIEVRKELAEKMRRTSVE

For `CC[C@H](C(=O)N1CCCC[C@H]1C(=O)O[C@H](CCc1ccc(OC)c(OC)c1)c1ccccc1OCC(=O)NCCCCCCOc1cccc2c1C(=O)N(C1CCC(=O)NC1=O)C2=O)c1cc(OC)c(OC)c(OC)c1` (some centres unmarked) [dTAG-13], in [1], the “time to initiation of KRAS^G12V degradation” value is listed as no more than 1 h.

For the compound `COc1cc(C(=O)N2CCC(N3CCN(C)CC3)CC2)ccc1Nc1ncc2c(n1)N(C)c1ccccc1C(=O)N2C` [LRRK2-IN-1], the half-inhibitory concentration (IC50) (commonly the concentration that gives 50% inhibition) in experiment [2] is 400 nM; in experiment [3] (Homo sapiens, 168 h), 1500 nM; in [4] it was 55 nM; in experiment [5] (Homo sapiens, PaTu 8902, 120 h), greater than 1000 nM; in experiment [6] (Homo sapiens, 168 h), greater than 20 µM; in experiment [7] it was 4.1 nM. Besides, the IC50 in [8] (Homo sapiens, PaTu 8988t) was 1870 nM; in [9] it was 9.9 nM; in [10] (Homo sapiens, PaTu 8902, 120 h) it was greater than 20000 nM; in [11] (Homo sapiens, 168 h), 1340 nM; in [12] (Homo sapiens, PaTu 8988t), 1150 nM.

As for `CC(=O)Nc1cccc(-n2c(=O)n(C3CC3)c(=O)c3c(Nc4ccc(I)cc4F)n(C)c(=O)c(C)c32)c1` [Trametinib], the “effect on DCLK1 protein levels” value in experiment [13] is listed as “diminished DCLK1 protein levels”. Besides, the IC50 in experiment [3] (Homo sapiens, 168 h) is 1180 nM; in [5] (Homo sapiens, PaTu 8902, 120 h), less than 0.63 nM; in [6] (Homo sapiens, 168 h) it was greater than 20 µM; in experiment [8] (Homo sapiens, PaTu 8988t), 1 nM; in experiment [10] (Homo sapiens, PaTu 8902, 120 h), 4.89 nM; in experiment [14] (Homo sapiens, 168 h), 185 nM. Besides, the concentration for half-maximal inhibition (IC50) in [11] (Homo sapiens, 168 h) came out at 791 nM; in [12] (Homo sapiens, PaTu 8988t) it was 60 nM.

`Cc1sc2c(c1C)C(c1ccc(Cl)cc1)=N[C@@H](CC(=O)OC(C)(C)C)c1nnc(C)n1-2` [JQ1]: the IC50 in [3] (setting [15]) was greater than 1000 nM; in [5] (cell viability, 120 h, P.R. = partial response), greater than 1000 nM; in experiment [6] (setting [15]) it was greater than 1 µM; in experiment [8] (cell viability) it was 111 nM; in experiment [10] (cell viability, 120 h), 1810 nM; in [14] (viability, 7 d, DCLK1-negative organoids) it was 363 nM. Also, the half-maximal inhibitory concentration (IC50) in experiment [11] (setting [15]) was greater than 1000 nM; in [12] (cell viability, P.R. = partial response), 67.4 nM.
